Experimental data as given in ChEMBL document CHEMBL3872262, “Synthesis of novel C4-benzazole naphthalimide derivatives with potent anti-tumor properties against murine melanoma” (Bioorg Med Chem, 2017).
Activity calls are given as the source filed them. The rule behind the calls is not given here.

Experiments:
[1] = Cytotoxicity against mouse B16F10 cells measured after 2 days by MTS assay; details: B16-F10, 48 h
Homo sapiens [2] = species: Homo sapiens; assay: Inhibition of topoisomerase 2 (unknown origin) assessed as DNA intercalation at 10 uM using supercoiled pHOT-1 DNA as substrate measured after 30 mins by agarose gel electrophoresis
How it was run: (§1)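 Topoisomerase II drug screening kit. Supercoiled pHOT-1 plasmid incubated with topoisomerase II enzyme plus compound at 37 °C for 30 min, with 100 μM etoposide as positive control. Stopped with 10% SDS, then proteinase K for 15 min at 37 °C. Run on 1% agarose gel, stained with EtBr and viewed under UV.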

Homo sapiens [3] = species: Homo sapiens; assay: Inhibition of topoisomerase 2 (unknown origin) assessed as DNA intercalation at 100 uM using supercoiled pHOT-1 DNA as substrate measured after 30 mins by agarose gel electrophoresis; how it was run: as §1
B16-F10 = assay: Antitumor activity against mouse B16F10 cells implanted in C57BL/6 mouse assessed as reduction in lung metastasis at 2 mg/kg, ip administered daily for 1 to 14 days by microscopic method; assay type: functional, organism-based
How it was run: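 Female C57BL/6 mice, 6–8 weeks old, injected via tail vein with 2x10^5 B16F10 cells on day 0. Dosing 2 mg/kg ip daily on days 1–14, in 5% DMSO vehicle, with a vehicle control group. Total black lung nodules counted under microscopy on day 14, n=11/group.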

Mus musculus = assay: Toxicity in C57BL/6 mouse assessed as change in body weight at 2 mg/kg, ip administered daily for 9 days measured during compound dosing; assay type: organism-based; details: in vivo, 216 h
How it was run: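 Female C57BL/6 mice, n=5/group, given 2 mg/kg ip daily in 5% DMSO vehicle, with a vehicle control group. Body weights recorded on set days over a 9-day study.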

inhibition (Homo sapiens [2]) | inhibition (Homo sapiens [3]) | SMILES | IC50 [1] [µM] | Activity (B16-F10) | Activity (Mus musculus)
Active | Active | CN(C)CCN1C(=O)c2cccc3c(-c4nc5ccccc5s4)ccc(c23)C1=O | 4.5 | Active | Non-Toxic
 |  | CN(C)CCN1C(=O)c2cccc3cc(N)cc(c23)C1=O [AMONAFIDE] | 6.7 |  | 
Active |  | CN(C)CCN1C(=O)c2cccc3c(-c4nc5ccccc5o4)ccc(c23)C1=O | 7.8 | Active | Non-Toxic
